# Bioassay records as filed in PubChem BioAssay.
# GASC1 inh: inhibitors of GASC-1 (KDM4C) histone demethylase, primary screen, biochemical, single concentration HTS | Lysine-specific demethylase 4C (Homo sapiens), Q9H3R0 | GST-KDM4C 2-372, H3K9me3 peptide, LANCE TR-FRET | inhibition, % at 12.5 µM | hit rate 0.15% among 96,000;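 active = mean replicate inhibition above about 25%, with at least 55% of replicates also reaching it, limit read from the data, passing the limit was not always enough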
#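 Material: N-terminal GST-fused human GASC-1 (KDM4C) fragment, residues 2-372. Input: 10 nM enzyme. Incubation: enzyme reaction 30 min, then detection 60 min, both room temperature. Doses: one test concentration per compound. Read-out basis: inhibition from TR-FRET ratio decrease. Detection: LANCE TR-FRET, excitation 340 nm, emissions 618 and 671 nm.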
# Pf Dd2 inh: P. falciparum Dd2 growth inhibitors, primary screen, SYBR Green fluorescence, single dose replicates; 72 h; stronger effect = lower value; activity change, % at 10 µM; hit rate 2.3% among 94,000; AID 1159554, 2015; in the data active = activity change below about -80%
# IDH1 mut inh: inhibitors of IDH1 R132H reductase, primary screen, biochemical, plate reader, single point; AID 624101, 2012; hit rate 0.18% among 70,000; Isocitrate dehydrogenase [NADP] cytoplasmic (Homo sapiens), O75874; diaphorase/resazurin fluorescence, 60 min; inhibition, % at 10 µM; in the data active = inhibition above about 34%
# Target sequence (O75874 whole entry R132H): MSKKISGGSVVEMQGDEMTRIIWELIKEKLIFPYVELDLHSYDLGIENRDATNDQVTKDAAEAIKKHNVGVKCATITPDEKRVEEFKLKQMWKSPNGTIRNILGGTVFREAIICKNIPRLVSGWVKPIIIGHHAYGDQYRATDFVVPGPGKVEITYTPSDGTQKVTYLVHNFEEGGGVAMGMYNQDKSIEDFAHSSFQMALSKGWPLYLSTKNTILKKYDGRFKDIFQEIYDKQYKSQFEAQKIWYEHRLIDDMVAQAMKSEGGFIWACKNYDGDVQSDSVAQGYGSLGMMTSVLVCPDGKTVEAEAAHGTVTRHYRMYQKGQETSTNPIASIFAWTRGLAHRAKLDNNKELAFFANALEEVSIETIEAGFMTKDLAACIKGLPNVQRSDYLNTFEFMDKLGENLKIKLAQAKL
# Hits are given with their value; 0 = inactive; - = not tested or not shown. Many of the other results were omitted from the sample, so hits are more common in it than they were.
SMILES,GASC1 inh,Pf Dd2 inh,IDH1 mut inh
C[C@@H]1CCCCO[C@H](CN(C)S(=O)(=O)c2cccs2)[C@H](C)CN([C@H](C)CO)C(=O)c2cc(NS(=O)(=O)c3ccccc3)ccc2O1,0,-83,0
C[C@H](CO)N1C[C@H](C)[C@@H](CN(C)Cc2ccc(Cl)c(Cl)c2)OCCCC[C@H](C)Oc2ccc(NC(=O)CCC(F)(F)F)cc2C1=O,-,0,0
COc1ccccc1S(=O)(=O)N[C@H]1CC[C@H](CCn2cc(C3CCCC3)nn2)O[C@H]1CO,0,0,-
C[C@@H]1CN([C@@H](C)CO)S(=O)(=O)c2ccc(-c3ccncc3)cc2O[C@H]1CN(C)Cc1ccccn1,0,0,0
Cc1ccc(S(=O)(=O)Nc2cccc3c2O[C@H](CN(C)Cc2ccc(C(=O)Nc4ccccc4N)cc2)[C@@H](C)CN([C@H](C)CO)C3=O)cc1,0,0,0
COc1ccc(S(=O)(=O)N(C)C[C@@H]2Oc3c(NS(=O)(=O)c4c(C)noc4C)cccc3C(=O)N([C@@H](C)CO)C[C@@H]2C)cc1,0,0,0
C[C@@H]1CCCCO[C@@H](CN(C)C(=O)Nc2ccc(C(F)(F)F)cc2)[C@H](C)CN([C@@H](C)CO)C(=O)c2cc(NC(=O)Nc3ccc4c(c3)OCO4)ccc2O1,0,0,0
C[C@@H]1CN([C@H](C)CO)C(=O)Cc2cc(NC(=O)CCCCCC(=O)Nc3ccccc3N)ccc2O[C@H]1CN(C)Cc1ccccc1,0,0,0
Cc1ccc(-c2ccc3c(c2)O[C@H](CN(C)Cc2cccnc2)[C@@H](C)CN([C@@H](C)CO)S3(=O)=O)cc1,0,-83,-
OC[C@H]1CC[C@@H]2O[C@H](CCc3ccc(-c4ccc(F)cc4)cc3)[C@H](n3cc(C4CC4)nn3)C[C@@H]2O1,-,-82,-
C[C@@H]1CCCCO[C@H](CN(C)C(=O)Cc2ccccc2)[C@H](C)CN([C@H](C)CO)C(=O)c2cc(NC(=O)Nc3ccccc3)ccc2O1,0,-83.7,0
C[C@H]1CN([C@@H](C)CO)C(=O)c2cc(NC(=O)CCCN(C)C)ccc2O[C@H]1CN(C)Cc1ccc(C(F)(F)F)cc1,0,0,-
COc1ccc(CN2CC3(C2)CN(Cc2ccc4c(c2)OCO4)[C@H](CO)c2[nH]c4cc(OC)ccc4c23)cc1,0,-86.9,-
C[C@@H]1CN([C@@H](C)CO)C(=O)Cc2cc(NC(=O)Nc3cccc4ccccc34)ccc2O[C@H]1CN(C)S(=O)(=O)c1cn(C)cn1,0,0,0
COc1ccc(NC(=O)Nc2ccc3c(c2)CC(=O)N([C@@H](C)CO)C[C@@H](C)[C@@H](CN(C)C(=O)Nc2ccccc2)O3)cc1,0,0,0
C/C=C/c1ccc([C@H]2[C@@H](CO)N(C(=O)NC3CCCC3)[C@H]2C#N)cc1,0,0,0
N#C[C@@H]1[C@H](c2ccccc2C2=CCCCC2)[C@@H](CO)N1C(=O)c1cccc(F)c1,0,-93.9,-
CO[C@H]1CN(C)C(=O)c2cc(NC(=O)c3ccc(Oc4ccccc4)cc3)ccc2OC[C@@H](C)NC[C@@H]1C,0,-90.0,0
COc1ccc(NC(=O)Nc2ccc3c(c2)CC(=O)N([C@@H](C)CO)C[C@H](C)[C@H](CN(C)CC2CC2)O3)cc1,0,0,0
CC(=O)Nc1ccc2c(c1)C(=O)N(C)[C@H]1CC[C@H](CC(=O)NC3CCCCC3)O[C@@H]1CO2,0,0,-
COc1ccc(S(=O)(=O)Nc2ccc3c(c2)C(=O)N([C@@H](C)CO)C[C@@H](C)[C@@H](CN(C)S(=O)(=O)c2ccc(C)cc2)OCCCC[C@@H](C)O3)cc1,0,0,-
C[C@@H]1CN([C@H](C)CO)C(=O)c2cc(NC(=O)Nc3ccccc3)ccc2O[C@@H](C)CCCCO[C@H]1CN(C)Cc1ccc(Cl)c(Cl)c1,0,-85.6,-
C=C1C2(C)OC(=O)C34OC2C2=C(CO)C5(CCC2(C)C13C(=O)OC4C)C(O)CC(=O)OC5(C)C (stereo not given),-,-,0
CN1c2ccc(-c3cccc(C#N)c3)cc2[C@H]2[C@H](CCN2S(=O)(=O)c2ccccc2F)[C@H]1CO,0,-95,-
COc1cccc(C#Cc2ccc([C@@H]3[C@H]4CN(C(=O)c5ccccc5)CC(=O)N4[C@H]3CO)cc2)c1,0,0,-
SMILES,GASC1 inh,Pf Dd2 inh,IDH1 mut inh
COc1cccc(NC(=O)N2C[C@@H](O)COC[C@H]3O[C@@H](CC(=O)NC4CCCC4)CC[C@@H]32)c1,0,0,-
Cc1noc(C)c1NC(=O)Nc1ccc2c(c1)C(=O)N([C@@H](C)CO)C[C@H](C)[C@H](CN(C)Cc1ccncc1)O2,0,0,-
C[C@H]1CN([C@@H](C)CO)C(=O)Cc2cc(NC(=O)CCCCCC(=O)Nc3ccccc3N)ccc2O[C@H]1CN(C)Cc1ccc2c(c1)OCO2,0,-88,0
CO[C@H]1CN(C)C(=O)c2ccc(NS(=O)(=O)c3cccc(Cl)c3)cc2OC[C@@H](C)NC[C@@H]1C,0,0,0
O=C(C[C@H]1CC[C@H](NC(=O)Cc2ccccn2)[C@H](CO)O1)NCCc1ccccc1,0,-,0
Cc1ccc(S(=O)(=O)N(C)C[C@@H]2OCCCC[C@@H](C)Oc3ccc(NC(=O)CCCCCC(=O)Nc4ccccc4N)cc3C(=O)N([C@H](C)CO)C[C@@H]2C)cc1,0,-,-
CCNC(=O)C[C@H]1CC[C@@H](NC(=O)C2CC2)[C@@H](CO)O1,0,0,0
COc1ccc2c3c(n(C)c2c1)[C@H](CO)NCC31CCN(S(=O)(=O)c2cccc(F)c2)CC1,0,-86.1,-
COc1ccc(NC(=O)Nc2ccc3c(c2)CC(=O)N([C@H](C)CO)C[C@H](C)[C@@H](CN(C)CC2CCCCC2)O3)cc1,0,-86.2,0
CC(C)(O)C#Cc1cccc(-c2nc(C(=O)N[C@@H]3CCN(Cc4ccccc4)C3)cc3c2[C@@H](CCO)N(S(=O)C(C)(C)C)C3)c1 (stereo not given in full),0,0,-
COCc1cn(CC[C@H]2CC[C@H](NC(=O)Nc3ccc(OC)cc3)[C@H](CO)O2)nn1,89.4,0,89.3
CO[C@H]1CN(C)C(=O)c2ccc(NC(=O)c3ccc(-c4ccccc4)cc3)cc2OC[C@@H](C)NC[C@H]1C,0,-86.2,0
C[C@H]1CN([C@@H](C)CO)C(=O)c2cc(-c3ccccc3)cnc2O[C@H]1CN(C)C(=O)NC1CCCC1,0,0,0
OC[C@@H]1CC[C@@H]2O[C@H](CCc3ccc(-c4ccc(F)cc4)cc3)[C@H](n3cc(C4CC4)nn3)C[C@@H]2O1,-,0,-
O=C(O)C[C@H]1C[C@@H]2c3cc(NC(=O)c4cccnc4)ccc3O[C@@H]2[C@H](CO)O1,0,0,0
CO[C@@H]1CN(C)C(=O)c2ccc(NC(=O)c3cc(C)on3)cc2OC[C@@H](C)N(C(=O)C2CC2)C[C@@H]1C,0,0,-
CCCC#Cc1ccc2c(c1)O[C@H](CN(C)Cc1ccncc1)[C@@H](C)CN([C@H](C)CO)S2(=O)=O,0,0,0
C[C@@H]1CN([C@H](C)CO)C(=O)Cc2cc(NC(=O)C3CC3)ccc2O[C@H]1CN(C)C(=O)NC1CCCCC1,0,0,0
COc1ccc(NC(=O)N(C)C[C@H]2Oc3cc(C#CCN(C)C)ccc3S(=O)(=O)N([C@H](C)CO)C[C@@H]2C)cc1,0,0,0
COc1ccc2c3c([nH]c2c1)[C@H](CO)NCC31CCN(C(=O)c2ccccc2)CC1,0,-84.1,-
C[C@H](CO)N1C[C@H](C)[C@H](CN(C)Cc2ccncc2)Oc2cc(C3=CCCCC3)ccc2S1(=O)=O,0,0,0
